Results reported in ChEMBL document CHEMBL1125422, “Low molecular weight proteins as carriers for renal drug targeting. Preparation of drug-protein conjugates and drug-spacer derivatives and their catabolism in renal cortex homogenates and lysosomal lysates” (J Med Chem, 1992).

Columns and labels:
Rattus norvegicus [1] = organism: Rattus norvegicus; assay: Lysozyme-conjugated prodrugs: in vitro stability in lysosomal lysate at pH 5; assay type: functional
How it was run: (§1)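 Lysosomes isolated from pooled male Wistar rat kidney cortex by differential centrifugation, then lysed by 10 freeze–thaw cycles in liquid N2. 100 μL lysate diluted to 1.0 mL with 0.1 M phosphate buffer, pH 5.0 or 7.4. Samples were deproteinized and analysed by RP-HPLC against an internal standard. Parent drug released after 24 h, as a percentage, mean of ≥2 incubations.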

Rattus norvegicus [2] = organism: Rattus norvegicus; assay: (§2) Lysozyme-conjugated prodrugs: in vitro stability at pH 7.4; assay type: functional
How it was run: (§3)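 Conjugate incubated 24 h in pH 5.0 buffer, pH 7.4 buffer, or plasma buffered at pH 7.4. Samples were deproteinized with ACN, MeOH or 2 N HCl, centrifuged, and analyzed by RP-HPLC against an internal standard. Release is % parent drug = parent/(parent + derivative) from IS-normalized peak-area ratios, mean of at least two separate incubations.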

Rattus norvegicus [3] = organism: Rattus norvegicus; assay: Lysozyme-conjugated prodrugs: in vitro stability in lysosomal lysate at pH 7.4; assay type: functional; how it was run: as §1
Rattus norvegicus [4] = organism: Rattus norvegicus; assay: Lysozyme-conjugated prodrugs: in vitro stability in rat cortical homogenate at pH 7.4; assay type: functional
How it was run: (§4)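 Renal cortices from three male Wistar rats were perfused, pooled, homogenized in 0.3 M sucrose and lysed by 10 freeze–thaw cycles. Conjugate was incubated with 250 μL homogenate in 0.1 M phosphate buffer, pH 5.0 or 7.4, to 1.0 mL for 24 h. Samples were deproteinized and analyzed by HPLC with internal standard. Release is % parent compound, mean of ≥2 incubations.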

Rattus norvegicus [5] = organism: Rattus norvegicus; assay: (§5) Lysozyme-conjugated prodrugs: in vitro stability at pH 5; assay type: functional; how it was run: as §3
Rattus norvegicus [6] = organism: Rattus norvegicus; assay: Lysozyme-conjugated prodrugs: in vitro stability in rat cortical homogenate at pH 5; assay type: functional; how it was run: as §4
Rattus norvegicus [7] = organism: Rattus norvegicus; assay: as §2; assay type: functional; how it was run: as §3; remark: listed apart in the source
Rattus norvegicus [8] = organism: Rattus norvegicus; assay: as §5; assay type: functional; how it was run: as §3; remark: listed apart in the source
Rattus norvegicus [9] = organism: Rattus norvegicus; assay: as §2; assay type: functional; how it was run: as §3; remark: listed apart in the source
Rattus norvegicus [10] = organism: Rattus norvegicus; assay: as §5; assay type: functional; how it was run: as §3; remark: listed apart in the source
Rattus norvegicus [11] = organism: Rattus norvegicus; assay: as §5; assay type: ADME; how it was run: as §3
Rattus norvegicus [12] = organism: Rattus norvegicus; assay: as §2; assay type: functional; how it was run: as §3; remark: listed apart in the source
Rattus norvegicus [13] = organism: Rattus norvegicus; assay: as §2; assay type: functional; how it was run: as §3; remark: listed apart in the source
Rattus norvegicus [14] = organism: Rattus norvegicus; assay: Lysozyme-conjugated prodrugs: in vitro stability in buffered plasma at pH 7.4; assay type: functional; how it was run: as §3

Nc1ccc2ccccc2c1
Drug release (Rattus norvegicus [1]): Stable | Drug release (Rattus norvegicus [2]): Stable | Drug release (Rattus norvegicus [3]): Stable | Drug release (Rattus norvegicus [4]): Stable | Drug release (Rattus norvegicus [5]): Stable | Drug release (Rattus norvegicus [6]): Stable

COc1ccc2cc([C@H](C)C(=O)O)ccc2c1 [NAPROXEN]
Drug release (Rattus norvegicus [7]): 0% | Drug release (Rattus norvegicus [8]): 0% | Drug release (Rattus norvegicus [1]): Stable | Drug release (Rattus norvegicus [2]): Stable | Drug release (Rattus norvegicus [9]): 0% | Drug release (Rattus norvegicus [10]): 0% | Drug release (Rattus norvegicus [3]): Stable | Drug release (Rattus norvegicus [11]): 0% | Drug release (Rattus norvegicus [12]): 0% | Drug release (Rattus norvegicus [4]): Stable | Drug release (Rattus norvegicus [5]): Stable | Drug release (Rattus norvegicus [13]): 0% | Drug release (Rattus norvegicus [14]): Stable | Drug release (Rattus norvegicus [6]): Stable

COc1ccc2c(c1)c(CC(=O)O)c(C)n2C(=O)c1ccc(Cl)cc1
Drug release (Rattus norvegicus [1]): Stable | Drug release (Rattus norvegicus [2]): Stable | Drug release (Rattus norvegicus [4]): Stable | Drug release (Rattus norvegicus [5]): Stable | Drug release (Rattus norvegicus [14]): Stable | Drug release (Rattus norvegicus [6]): Stable

Nc1nc(N)c2nc(-c3ccccc3)c(N)nc2n1
Drug release (Rattus norvegicus [2]): Stable | Drug release (Rattus norvegicus [4]): Stable | Drug release (Rattus norvegicus [5]): Stable | Drug release (Rattus norvegicus [6]): Stable
